Data set [1] is described as follows: Cmax in C57BL/6J mouse at 10 mg/kg, po. It is filed as ADME, organism-based. On the set-up: dose 10 mg/kg, route oral. The following applies: in vivo. The method in brief:
(§1)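 Oral dosing at 10 mg/Kg in C57BL/6J mice. Vehicle is DMAC (10%), CrEL (10%), PEG300 (10%) in water, pH ~9, or, for one compound, DMSO (10%), CrEL (10%), PEG300 (10%) in water, pH ~7.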

The nature of data set [2]: Half life in C57BL/6J mouse at 10 mg/kg, po. Conditions: in vivo. It is filed as ADME, organism-based. A digest of the protocol: as §1
The target in data set [3] is T1, Adenosine receptor A2b (Homo sapiens, UniProt P29275).
T1 sequence (P29275 whole entry): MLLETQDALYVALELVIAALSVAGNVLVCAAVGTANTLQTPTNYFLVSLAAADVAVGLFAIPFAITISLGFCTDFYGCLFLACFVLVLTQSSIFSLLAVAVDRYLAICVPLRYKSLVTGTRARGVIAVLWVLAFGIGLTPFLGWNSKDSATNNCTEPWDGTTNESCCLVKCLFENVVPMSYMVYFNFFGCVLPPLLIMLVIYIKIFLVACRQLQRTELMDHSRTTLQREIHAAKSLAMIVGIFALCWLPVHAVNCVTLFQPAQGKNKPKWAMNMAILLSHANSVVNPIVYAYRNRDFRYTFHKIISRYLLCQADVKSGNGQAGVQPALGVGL
Briefly: Antagonist activity at human adenosine A2B receptor expressed in mouse NIH/3T3 cells assessed as inhibition of NECA-induced IL-6 release incubated for 15 mins followed by agonist treatment for 15 mins by HTRF assay. The data set is classed as cell-based. In general terms: In TR-FRET formats the signal depends on donor and acceptor labels being close together.

Data set [4] relates to Liver. Put plainly: Metabolic stability in human liver microsomes. It is filed as ADME, microsome.
The target of data set [5] is T2, Adenosine receptor A3 (Homo sapiens) (UniProt P0DMS8).
T2 sequence (whole entry): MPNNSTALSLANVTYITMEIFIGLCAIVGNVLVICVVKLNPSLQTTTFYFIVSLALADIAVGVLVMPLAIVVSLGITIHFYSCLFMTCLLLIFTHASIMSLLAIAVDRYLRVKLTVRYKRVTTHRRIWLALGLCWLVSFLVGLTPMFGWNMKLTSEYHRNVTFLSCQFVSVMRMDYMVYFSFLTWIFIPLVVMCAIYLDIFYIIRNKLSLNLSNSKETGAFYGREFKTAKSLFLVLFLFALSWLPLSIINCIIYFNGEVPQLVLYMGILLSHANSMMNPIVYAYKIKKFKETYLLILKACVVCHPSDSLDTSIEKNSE
Briefly: Displacement of [3H]-HEMADO from human adenosine A3 receptor expressed in HEK293 cell membranes at 1 uM after 90 mins relative to control. The method in brief: (§2)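 Membranes from HEK-293 cells stably transfected with human A1, A2A or A3 receptor, pretreated with 1 U/ml ADA. Membranes are incubated 90 min at room temperature with gentle agitation. Tracer and buffer per receptor: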

The nature of data set [6]: Oral bioavailability in C57BL/6J mouse at 10 mg/kg. It is filed as ADME, organism-based. Conditions: in vivo. The method in brief:
as §1

For data set [7], the system named is Liver. Briefly: Metabolic stability in rat liver microsomes. It is filed as ADME, microsome. (Liver microsomes are vesicles of endoplasmic reticulum, rich in cytochrome P450 enzymes.)
The target in data set [8] is Adenosine receptor A2a (Homo sapiens) (UniProt P29274). Put plainly: Displacement of [3H]-ZM241385 from human adenosine A2A receptor expressed in HEK293 cell membranes at 0.1 uM after 90 mins relative to control. A digest of the protocol: as §2
Background: Loss of bound radioactivity is the signal in a displacement assay; it reports binding, not function.

The nature of data set [9]: AUC (0 to t) in C57BL/6J mouse at 10 mg/kg, po. Conditions: in vivo. The data set is classed as ADME, organism-based. The method in brief: as §1
Data set [10] in a line: Aqueous solubility of the compound at pH 7.4. The data set is classed as physicochemical. A digest of the protocol:
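Aqueous solubility measured at pH 7.4.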

Data set [11] deals with Liver. Briefly: Metabolic stability in mouse liver microsomes. It is filed as ADME, microsome.
Data set [12] concerns the target T3, Adenosine receptor A1 (Homo sapiens) (UniProt P30542).
T3 sequence (whole entry): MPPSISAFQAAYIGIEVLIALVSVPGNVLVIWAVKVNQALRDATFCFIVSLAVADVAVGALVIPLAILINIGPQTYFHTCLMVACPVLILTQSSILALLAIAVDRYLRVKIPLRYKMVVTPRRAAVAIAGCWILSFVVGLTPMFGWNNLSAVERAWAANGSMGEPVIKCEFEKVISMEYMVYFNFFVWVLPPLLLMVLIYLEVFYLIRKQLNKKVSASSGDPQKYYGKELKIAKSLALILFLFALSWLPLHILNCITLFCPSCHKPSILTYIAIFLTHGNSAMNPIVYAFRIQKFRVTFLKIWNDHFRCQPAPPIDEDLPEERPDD
Briefly: Displacement of [3H]-DPCPX from human adenosine A1 receptor expressed in HEK293 cell membranes at 0.1 uM after 90 mins relative to control. A digest of the protocol: as §2

The target of data set [13] is T1, Adenosine receptor A2b. Put plainly: Antagonist activity at human adenosine A2B receptor expressed in HEK293 cells assessed as inhibition of NECA-induced increase in cAMP accumulation incubated for 15 mins followed by agonist treatment for 15 mins by HTRF assay. The data set is classed as functional, cell-based. A digest of the protocol: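 HEK-293 cells overexpressing human A2B, 24 h cultures, are pretreated with 1 U/mL ADA for 90 min at 37°C. Cells are harvested and preincubated with increasing compound concentrations for 15 min at room temperature in DMEM with ADA.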

Data set [14] deals with T1, Adenosine receptor A2b. Put plainly: Displacement of [3H]-MRS-1754 from human adenosine A2B receptor expressed in HEK293 cell membranes after 90 mins. Conditions: read-out: Ki. The method in brief:
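Membranes from HEK-293 cells stably expressing human A2B, ADA-treated, incubated with 1.6 nM [3H]-MRS-1754 in 50 mM Tris pH 6.5, 5 mM MgCl2, 1 mM EDTA, 1 U/ml ADA. Incubation 90 min at room temperature. Filtration; nonspecific binding with 100 µM NECA. Eight compound concentrations, each in triplicate; Ki derived by fitting.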

For data set [15], the system named is Mus musculus. Briefly: Antiinflammatory activity in […] allergic asthma mouse model assessed as inhibition of airway hyper-responsiveness at 3 mg/kg administered ip bid. The data set is classed as functional, organism-based.
A short description of data set [16]: Inhibition of CYP450 (unknown origin). The data set is classed as ADME, Homo sapiens.
Data set [17] concerns Mus musculus. Briefly: Antiinflammatory activity in ovalbumin-induced allergic asthma mouse model assessed as reduction in total cell count in bronchoalveolar lavage fluid at 3 mg/kg administered ip bid. The data set is classed as functional, organism-based.
For data set [18], the system named is HepG2. Briefly: Cytotoxicity against human HepG2 cells. It is filed as cell-based.
The target of data set [19] is Voltage-gated inwardly rectifying potassium channel KCNH2 (Homo sapiens, UniProt Q12809). Put plainly: Inhibition of human ERG.
For data set [20], the system named is MDCK. Briefly: Cytotoxicity against MDCK cells. The data set is classed as cell-based. Conditions: Canis lupus familiaris.
For data set [21], the system named is P-gp. Put plainly: Substrate activity at P-gp (unknown origin) assessed as ratio of permeability from basolateral to apical side over apical to basolateral side. The data set is classed as ADME. The following applies: human, not told.

pIC50, pKi: −log10 of the molar value. Values after ≈ are worked out from the molar mass of the structure shown. Active and inactive are the calls of the source. The rule behind the calls is not given here.

Adenosine receptor A2a (Homo sapiens), sequence (P29274 whole entry): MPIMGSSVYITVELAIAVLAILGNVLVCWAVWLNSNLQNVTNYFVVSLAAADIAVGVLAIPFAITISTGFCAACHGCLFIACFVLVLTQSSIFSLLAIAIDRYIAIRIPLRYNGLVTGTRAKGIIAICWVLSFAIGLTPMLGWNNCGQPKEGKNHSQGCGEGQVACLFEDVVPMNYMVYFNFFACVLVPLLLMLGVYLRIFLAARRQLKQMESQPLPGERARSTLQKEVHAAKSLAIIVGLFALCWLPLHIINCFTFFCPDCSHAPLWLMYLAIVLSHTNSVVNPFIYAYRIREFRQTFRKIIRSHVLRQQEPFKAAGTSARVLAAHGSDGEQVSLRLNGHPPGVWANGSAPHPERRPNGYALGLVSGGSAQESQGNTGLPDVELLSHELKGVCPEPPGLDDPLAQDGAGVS
Voltage-gated inwardly rectifying potassium channel KCNH2, sequence (Q12809 whole entry): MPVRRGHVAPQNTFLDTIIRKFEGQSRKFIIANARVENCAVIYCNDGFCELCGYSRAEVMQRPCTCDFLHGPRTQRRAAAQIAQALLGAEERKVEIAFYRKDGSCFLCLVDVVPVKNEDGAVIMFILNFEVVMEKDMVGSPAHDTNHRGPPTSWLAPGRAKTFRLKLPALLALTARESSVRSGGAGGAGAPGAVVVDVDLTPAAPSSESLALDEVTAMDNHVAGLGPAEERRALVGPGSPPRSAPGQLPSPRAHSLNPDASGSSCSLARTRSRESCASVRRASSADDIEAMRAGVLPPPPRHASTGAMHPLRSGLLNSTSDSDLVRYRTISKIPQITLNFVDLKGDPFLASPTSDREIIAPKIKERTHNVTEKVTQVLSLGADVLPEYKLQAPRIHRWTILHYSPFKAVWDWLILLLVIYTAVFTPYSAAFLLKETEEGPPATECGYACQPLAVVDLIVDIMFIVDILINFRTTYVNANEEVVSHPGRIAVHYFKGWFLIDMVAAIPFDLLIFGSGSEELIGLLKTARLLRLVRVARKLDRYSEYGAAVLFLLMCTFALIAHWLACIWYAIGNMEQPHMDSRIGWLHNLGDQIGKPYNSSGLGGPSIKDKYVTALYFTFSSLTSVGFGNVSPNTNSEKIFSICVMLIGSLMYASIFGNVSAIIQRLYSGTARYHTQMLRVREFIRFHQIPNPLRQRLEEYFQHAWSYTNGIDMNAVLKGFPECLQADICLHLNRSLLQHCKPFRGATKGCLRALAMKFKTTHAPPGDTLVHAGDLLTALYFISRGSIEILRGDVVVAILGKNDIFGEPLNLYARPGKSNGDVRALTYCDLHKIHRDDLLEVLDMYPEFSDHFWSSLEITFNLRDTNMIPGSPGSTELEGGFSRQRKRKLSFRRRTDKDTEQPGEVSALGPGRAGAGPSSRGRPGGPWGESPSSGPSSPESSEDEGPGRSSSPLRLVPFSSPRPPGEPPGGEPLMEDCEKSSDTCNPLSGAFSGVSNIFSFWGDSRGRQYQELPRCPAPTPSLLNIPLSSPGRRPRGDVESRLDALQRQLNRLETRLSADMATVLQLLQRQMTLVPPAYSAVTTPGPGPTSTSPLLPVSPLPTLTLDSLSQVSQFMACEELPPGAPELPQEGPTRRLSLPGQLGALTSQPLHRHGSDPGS

Consider `CCCn1c(=O)c2[nH]c(-c3cnn(CC#Cc4cccc(OC(F)(F)F)c4)c3)nc2n(CCC)c1=O`, for which the peak level in [1] (Cmax) was 6.6 µM. Further, the half-life – broadly, how long it takes for the measured level to halve – in data set [2] is 5 h. Also, in data set [3], the pIC50 (in general, the negative decadic logarithm of the IC50, by convention in mol/L) is 7.05. For the same molecule, the Stability entry in data set [4], in [7] and in [11] was “Stable” throughout. Also, the results for the inhibition in data set [5], in [8] and in [12] were 6%, 27% and 39%, respectively. Further, in data set [6], the bioavailability (as a rule, the share of a dose that reaches the circulation, judged against a reference dose that is usually intravenous) came to 42%. The AUC(0-t) – broadly, the area under the concentration-time curve up to a stated or last time point – in [9] stood at 67 µM·h. The solubility (as a rule, how much of the substance goes into solution per volume) in data set [10] is under 6 µM. The pKi (as a rule, −log10 of the Ki, conventionally taken in molar units) in data set [13] was 8.06; in data set [14], 8.44.

On to `CCCn1c(=O)c2[nH]c(-c3cnn(CC#Cc4cccc(OC(F)(F)F)c4)c3)nc2n(CC)c1=O`, for which the peak level in data set [1] (Cmax) was 13 µM. For the same molecule, the inhibition (commonly the change of the read-out against control, counted positive when it falls) in data set [15] is “Active”. Further, the half-life in [2] is 6.1 h. Besides, the pIC50 is 6.97 in [3]; under 5.00 in [16]; under 4.00 in data set [18]; under 4.60 in data set [19]; under 4.00 in data set [20]. The Stability result in data set [4], in data set [7] and in data set [11] was “Stable” in each case. The inhibition in [5] was 0%; in data set [8] it was 37%; in data set [12], 17%. In [6], this molecule showed a bioavailability of 76%. Moreover, the result in [17] was Active. Further, in data set [9], the AUC(0-t) worked out at 60 µM·h. Moreover, the concentration in solution in data set [10] (solubility) was 21 µM (≈ 10.2 µg/mL). For the same molecule, the pKi in data set [13] was 8.10; in data set [14], 7.89.

As to `CCCn1c(=O)c2[nH]c(-c3cnn(CC#Cc4cccc(C(=O)O)c4)c3)nc2n(CCC)c1=O`, the Cmax (in general, the maximum level reached in the sampled fluid or tissue) in data set [1] was determined as 1.9 µM. The same molecule gave a half-life in data set [2] of 1.8 h. Further, the pIC50 in data set [3] is 5.70. The Stability entry in data set [4], in data set [7] and in [11] was “Stable” throughout. The inhibition in [5] was found to be 0%; in data set [8] it was 32%; in data set [12], 20%. Moreover, the efflux ratio (in general, a quotient of directional permeabilities that is used to spot active efflux) in data set [21] is 12. In data set [6], the bioavailability is 10%. In data set [9], the AUC(0-t) is 2.2 µM·h. This molecule had a solubility in data set [10] of 529 µM (≈ 244 µg/mL). For the same molecule, the pKi is 8.74 in data set [13] and 8.28 in data set [14].

These data come from ChEMBL document CHEMBL4020725, “Design and synthesis of novel xanthine derivatives as potent and selective A2B adenosine receptor antagonists for the treatment of chronic inflammatory airway diseases” (Eur J Med Chem, 2017).
